Ecoli rRNA inh – inhibits bacterial ribosomal RNA function over humanized ribosomes; E. coli WT GFP vs humanized-ribosome RFP mutants, fluorescence, 24 h; stronger effect = lower value; DMSO median 0, no signal -100; GFP signal change (wild-type ribosome), % (concentration not given with the values); 350,000 tested, 1.6% active; AID 720706;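 active means significant combined selectivity score with lowered wild-type GFP, culture density cut under 30%, mutant RFP and density less affected; inactive means any of these conditions unmet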
S100A4 inh HTS – blocks human S100A4 binding to myosin IIA peptide; P26447; S100A4/TAMRA-MyoIIA peptide fluorescence polarization; inhibition, % at 10.7 µM; 360,000 tested, 0.14% active;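 active means mean inhibition of at least 70% across replicates, with every replicate also reaching that level; inconclusive means mean inhibition reaches 70% but some replicates fall short; inactive means mean inhibition below 70%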
Target sequence (P26447 whole entry, looked up): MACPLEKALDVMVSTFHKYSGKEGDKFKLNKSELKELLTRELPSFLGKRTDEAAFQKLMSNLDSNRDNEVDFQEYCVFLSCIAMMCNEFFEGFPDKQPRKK
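Test system: S100A4 monomer protein; Medium: HEPES pH 7.2 with CaCl2, KCl, NaCl, DTT, Triton; Probe or stimulus: TAMRA-labelled myosin IIA heavy-chain peptide probe, 5 nM; Doses: one dose per compound; Times: polarization read 5 min after assay mix addition, stable 5–60 min; Benchmarks: neutral control DMSO, positive control TFP.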
PfHsp90 yeast 2 – growth inhibition of yeast expressing Plasmodium Hsp90. S. cerevisiae expressing PfHsp90, BacTiter-Glo ATP, 48 h; yeast lacking PDR1 and PDR3 efflux regulators. inhibition, % at 9.4 µM. 310,000 tested, 0.32% active;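 active means every replicate shows inhibition above about 80%, whatever the replicate mean, limit read from the data; inconclusive means mean inhibition reaches the set limit but some replicate falls short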;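 further: 0% = DMSO neutral controls and 100% = 20 µM radicicol positive controls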
DENV2 CPE rescue – DENV2-induced cell death inhibition | 350,000 tested, 1.7% active | CPE inhibition, % at 9.99 µM | DENV2-infected cells, cytopathic effect rescue, plate reader; in the data active means CPE inhibition above about 20%, passing the limit was not always enough; inconclusive means no clear call, values can overlap the other calls; tested in BHK-21 cells;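 further: 0% = median of neutral control wells and 100% = median of positive control wells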
AF4-AF9 inh – blocks AF4 peptide binding to human AF9. P42568. AlphaScreen, biotin-AF4 peptide binding to FLAG-AF9. inhibition, % at 10 µM. 350,000 tested, 0.47% active;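 active means every replicate reaching a set inhibition limit, whatever the replicate mean, cut at about 25% in these data; inconclusive means mean inhibition reaches that limit but some replicates miss it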;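 further: 0% = plate neutral control median and 100% = total signal loss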
Target sequence (P42568 whole entry, looked up): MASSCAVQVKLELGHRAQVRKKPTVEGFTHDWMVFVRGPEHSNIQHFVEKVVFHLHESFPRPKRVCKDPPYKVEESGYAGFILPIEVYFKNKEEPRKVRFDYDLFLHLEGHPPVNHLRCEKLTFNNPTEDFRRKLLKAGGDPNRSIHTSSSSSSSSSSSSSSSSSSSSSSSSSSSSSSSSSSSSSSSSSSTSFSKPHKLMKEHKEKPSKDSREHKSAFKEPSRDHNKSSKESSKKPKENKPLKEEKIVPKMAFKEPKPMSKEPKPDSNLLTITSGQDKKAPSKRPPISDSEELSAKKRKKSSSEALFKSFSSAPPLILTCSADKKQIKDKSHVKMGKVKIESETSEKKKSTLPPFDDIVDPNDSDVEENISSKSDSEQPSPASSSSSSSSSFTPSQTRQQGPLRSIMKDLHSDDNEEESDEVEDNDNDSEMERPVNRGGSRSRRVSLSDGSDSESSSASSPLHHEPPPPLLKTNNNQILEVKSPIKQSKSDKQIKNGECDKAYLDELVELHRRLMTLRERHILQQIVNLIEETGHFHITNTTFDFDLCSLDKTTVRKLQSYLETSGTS
Cneo AK release – Cryptococcus neoformans lysis via adenylate kinase release; C. neoformans lysis, adenylate kinase release luminescence, 4 h; normalised: neutral wells 0, clomiphene wells 100; lysis activity, % at 15 µM; 360,000 tested, 0.2% active; AID 651654;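 active means mean lysis activity across replicates of at least 80%, whatever share of replicates individually reach that level; inactive means mean lysis activity below 80%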
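Assay system: log-phase C. neoformans yeast / Quantity: yeast cell density of 5 × 10^6 cells/mL / Medium: fresh YPD growth medium / Compound: single dose / Timing: static 4 h at 37 °C with compound, 1 h detection / Measured by: adenylate kinase release luminescence / Read-out: lysis from increased AK signal / Benchmarks: Clomiphene as positive lysis control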
An asterisk follows results filed as active; ? = inconclusive; . = no result given; ! = repeats disagree. The list is not random: actives were taken first. Their share in the collection is about 3.2%.

SMILES	Ecoli rRNA inh	S100A4 inh HTS	PfHsp90 yeast 2	DENV2 CPE rescue	AF4-AF9 inh	Cneo AK release
CC(C)NC(=O)Nc1ccc2c(c1)C(=O)N(C)[C@H]1CC[C@H](CC(=O)Nc3ccc(F)cc3)O[C@@H]1CO2	2	10	.	1	-1	2
CN(C)S(=O)(=O)c1cccc(NC(=O)COc2ccccc2C(=O)NCc2ccccc2)c1	-34*	-3	.	-1	0	1
CC(C)NC(=O)N1CC2(C1)[C@H](c1ccccc1)[C@@H](CO)N2C(=O)c1ccccn1	3	5	.	33*	-1	.
CCC(=O)N1[C@@H]2CN(C(=O)c3ccccc3F)c3ccccc3[C@@H]2[C@@H]1CO	2	4	.	4	-1	-3
Cc1ccccc1S(=O)(=O)N1CCCCN2[C@H](CO)[C@H](c3ccc(-c4cncnc4)cc3)[C@@H]2C1	-7	0	.	36*	-4	0
O=C(O)c1cccc(Nc2cc(Cl)c3nonc3c2[N+](=O)[O-])c1	-13	3	-36	?	-13	.
C[C@H](CO)N1C[C@H](C)[C@H](CN(C)Cc2cncnc2)Oc2cc(C3=CCCCC3)ccc2S1(=O)=O	4	-3	.	30*	4	54
Cc1cc(Br)ccc1NC(=O)CNC(=O)Cc1ccc(S(=O)(=O)N2CCOCC2)s1	-7	-5	-10	39*	1	6
COCC(=O)Nc1ccc2c(c1)[C@@H]1C[C@H](CC(=O)NCc3ccncc3)O[C@@H](CO)[C@@H]1O2	4	7	.	4	-5	1
CC(C)CN(C(=O)COC(=O)c1cc2c(s1)CCC2)C1CCS(=O)(=O)C1 (stereo not drawn)	.	.	48	.	.	0
C[C@@H]1CN([C@H](C)CO)C(=O)Cc2cc(NC(=O)CCCCCC(=O)Nc3ccccc3N)ccc2O[C@@H]1CN(C)Cc1ccncc1	-3	-1	.	5	13	0
Cc1ccc(S(=O)(=O)N(C)C[C@@H]2OCCCC[C@@H](C)Oc3ccc(NS(=O)(=O)c4c(C)noc4C)cc3C(=O)N([C@H](C)CO)C[C@H]2C)cc1	2	-2	.	62*	4	10
C[C@H]1CN([C@@H](C)CO)C(=O)c2c(c3ccccc3n2C)-c2ccccc2CO[C@@H]1CN(C)C(=O)Nc1cccc(Cl)c1Cl	2	5	.	3	4	.
O=C(N/N=C/c1cccc([N+](=O)[O-])c1O)C(O)(c1ccccc1)c1ccccc1	-18*	-10	0	12	7	-2
O=C(C1CC1)N1CC[C@H]2[C@H](CO)Nc3ccc(-c4cccc(F)c4)cc3[C@H]21	-6	-2	.	32*	-3	-5
Cc1ccc(S(=O)(=O)N(C)C[C@H]2Oc3ncc(C#CC4(O)CCCC4)cc3C(=O)N([C@@H](C)CO)C[C@@H]2C)cc1	0	-12	.	9	0	46
COCCNC(=O)c1cc(-c2ccccc2)n(Cc2cc(C)no2)n1	0	-12	-28	22*	1	-1
CC(C)(O)C#Cc1ccc([C@H]2[C@H]3CN(C(=O)c4ccc(F)cc4)CCCCN3[C@H]2CO)cc1	1	62	.	-2	0	0
COc1cccc(C#Cc2cnc3c(c2)C(=O)N([C@H](C)CO)C[C@H](C)[C@@H](CN(C)C(C)=O)O3)c1	-2	-4	.	24*	-2	-1
Cc1c(C#N)c(O)n(C)c(=O)c1N=Nc1ccc(S(N)(=O)=O)cc1	23	-2	18	6	1	.
Cc1ccc(S(=O)(=O)Nc2ccc3c(c2)C(=O)N([C@@H](C)CO)C[C@@H](C)[C@@H](CN(C)S(=O)(=O)c2c(C)noc2C)OCCCC[C@@H](C)O3)cc1	-2	-1	.	28*	-2	2
CN1c2ccc(-c3cccc(F)c3)cc2[C@@H]2[C@@H](CCN2C(=O)c2cccc(F)c2)[C@@H]1CO	-13	1	.	3	11	.
CC(=O)N(CCOc1ccccc1)CCOc1ccccc1	-23*	-6	12	-5	0	.
O=C(NCCc1ccncc1)[C@@H]1[C@@H](CO)[C@@H]2Cn3c(ccc(C4=CCCCC4)c3=O)[C@H]1N2CC1CC1	0	-4	.	2	.	1
COc1ccc(N(CC(=O)Nc2ccc(F)c(F)c2)S(=O)(=O)c2c(C)n[nH]c2C)cc1	-26*	-2	-27	-4	-1	-1
SMILES	Ecoli rRNA inh	S100A4 inh HTS	PfHsp90 yeast 2	DENV2 CPE rescue	AF4-AF9 inh	Cneo AK release
CN(Cc1ccc(F)cc1)Cc1nc(-c2ccccc2)no1	-18	5	-15	-1	2	1
CCCNC(=O)N(C)C[C@@H]1Oc2ncc(C#CC3CCCCC3)cc2C(=O)N([C@H](C)CO)C[C@@H]1C	2	-2	.	-9	4	106*
C=CCc1c(C)nc2c(C)cccc2c1SC(=N)N	-22*	-1	1	-2	-10	-1
COc1ccc(-c2csc(C(O)c3cccc(OC)c3)n2)cc1 (stereo not drawn)	1	2	.	52*	-1	-2
CC(C)C[C@@H]1CC2=C(C(=O)OC(C)(C)O2)[C@H](CCc2ccccc2)O1	15	-4	.	29*	-22	.
CCC(=O)Nc1ccc2c(c1)OC[C@@H](C)N(C(=O)COC)C[C@@H](C)[C@@H](OC)CN(C)C2=O	1	13	.	-8	1	-4
Cc1cc(C)cc(NC(=O)CCc2c(C)nn(-c3ccc(N4CCCCC4)nn3)c2C)c1	13	1	-4	5	4	-1
O=C(C[C@@H]1C=C[C@@H](NC(=O)Nc2ccc(F)cc2)[C@H](CO)O1)NCc1cccc(F)c1	0	-24	.	8	-2	3
COc1ccccc1-c1sc2cc3c(cc2c1-c1ccc(O)cc1)OCO3	-14	?	107*	1	8	0
Oc1ccc(N=Nc2ccccc2-c2nn[nH]n2)c(O)c1	-31*	-3	12	-1	0	-2
C[C@@H]1CN([C@@H](C)CO)C(=O)Cc2cc(NC(=O)C3CCCCC3)ccc2O[C@@H]1CN(C)S(=O)(=O)c1ccc(F)cc1	-3	-5	.	14	-7	1
C[C@@H]1CN([C@@H](C)CO)C(=O)c2cc(NC(=O)CCCCCC(=O)Nc3ccccc3N)ccc2O[C@H]1CN(C)C(=O)Nc1ccc2c(c1)OCO2	-4	119*	.	16	0	.
Cc1ccc(-n2c(=O)c3c4c(sc3n3c(=S)[nH]nc23)CCC4)cc1	.	-1	-21	-4	-1	0

Bioassay records as filed in PubChem BioAssay.
